According to ChEMBL document CHEMBL1145092, “Soft antimicrobial agents: synthesis and activity of labile environmentally friendly long chain quaternary ammonium compounds” (J Med Chem, 2003):

Columns and labels:
Pseudomonas aeruginosa = assay: Minimum concentration required to inhibit Pseudomonas aeruginosa ATCC 27853; type: functional
Procedure, shortened: (§1)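 Broth doubling-dilution MIC in Mueller Hinton broth against ATCC quality-control strains, incubated 24 h at 37 °C in ambient air. Poorly water-soluble compounds were dissolved in minimal DMSO. Values are in µg/mL.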

Staphylococcus aureus [1] = assay: Tested for antibacterial activity against Staphylococcus aureus; type: functional
Staphylococcus aureus [2] = assay: Minimum concentration required to inhibit Staphylococcus aureus ATCC 25923; type: functional; procedure, shortened: as §1
Enterococcus faecalis = assay: Minimum concentration required to inhibit Enterococcus faecalis ATCC 29212; type: functional; procedure, shortened: as §1
Escherichia coli = assay: Minimum concentration required to inhibit Escherichia coli ATCC 25922; type: functional; procedure, shortened: as §1
[3] = Half life (t1/2) was determined; type: ADME
Procedure, shortened: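 Hydrolytic stability: compound from a 0.1 mg/mL ethanol stock was spiked into 10 mM phosphate buffer, pH 6, and held at 60 °C (±0.2 °C). Periodic HPLC or LC-MS/MS analysis was run, and k_obs came from linear regression of peak integration (n = 3). Selected compounds were also tested in diluted (1:4) agar at 37 °C.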

MIC (Pseudomonas aeruginosa) | Log 1/MIC (Staphylococcus aureus [1]) | MIC (Staphylococcus aureus [2]) | MIC (Enterococcus faecalis) | MIC (Escherichia coli) | Log t1/2 [3] | Compound | MLC (Pseudomonas aeruginosa) | MLC (Staphylococcus aureus [2]) | MLC (Enterococcus faecalis) | MLC (Escherichia coli)
> 1000 µg/mL | 0.42 | 250 µg/mL | 250 µg/mL | > 1000 µg/mL |  | CCCCCCCCCCCCCCCCOC(=O)CC[n+]1ccccc1 | >1000 µg/mL | 250 µg/mL | 500 µg/mL | >1000 µg/mL
1000 µg/mL | 0.6 | < 0.25 µg/mL | < 0.25 µg/mL | 1000 µg/mL | 0.81 | CCCCCCCCCCCCCCCCCCNC(=O)C[n+]1ccccc1 | >2000 µg/mL | 4 µg/mL | 8 µg/mL | >2000 µg/mL
250 µg/mL | -0.6 | 4 µg/mL | 4 µg/mL | 125 µg/mL | 1.81 | CCCCCCCCCCCC(=O)OCCC[n+]1ccccc1 | 250 µg/mL | 4 µg/mL | 16 µg/mL | 125 µg/mL
250 µg/mL | -1.2 | 16 µg/mL | 32 µg/mL | 16 µg/mL | 0.52 | CCCCCCCCCCCC(=O)OCC[N+](CC)(CC)CC.[Br-] | 250 µg/mL | 16 µg/mL | 32 µg/mL | 125 µg/mL
> 2000 µg/mL |  | 8 µg/mL | 32 µg/mL | 125 µg/mL |  | CCCCCCCCCCCC(=O)OCC[n+]1ccccc1.CCCCCCCCCCCCCCCC(=O)OCC[n+]1ccccc1.CCCCCCCCCCCCCCCCCC(=O)OCC[n+]1ccccc1.[Br-].[Br-].[Br-] | >2000 µg/mL | 16 µg/mL | 32 µg/mL | 250 µg/mL
> 12800 µg/mL | -4.1 | > 12800 µg/mL | > 12800 µg/mL | > 12800 µg/mL | -1.1 | CCCCCCCCCCCCCCCCCCOC(=O)C[n+]1ccccc1 | >12800 µg/mL | >12800 µg/mL | >12800 µg/mL | >12800 µg/mL
> 12800 µg/mL |  | > 12800 µg/mL | > 12800 µg/mL | > 12800 µg/mL |  | CCOC(=O)C(C)[n+]1ccccc1 (stereo not drawn) | >12800 µg/mL | >12800 µg/mL | >12800 µg/mL | >12800 µg/mL
> 2000 µg/mL | -2.69 | 500 µg/mL | > 2000 µg/mL | 1000 µg/mL | 0.62 | CCCCCCCC(=O)OCC[n+]1ccccc1.[Br-] | >2000 µg/mL | 500 µg/mL | >2000 µg/mL | 1000 µg/mL
> 2000 µg/mL |  | 8 µg/mL | 32 µg/mL | 500 µg/mL |  | CCCCCCCCCCCC(=O)OCC[N+](CC)(CC)CC.CCCCCCCCCCCCCCCC(=O)OCC[N+](CC)(CC)CC.[Br-].[Br-] | >2000 µg/mL | 16 µg/mL | 125 µg/mL | 500 µg/mL
 |  | 4 µg/mL | 16 µg/mL | 250 µg/mL |  | CCCCCCCCCCCC(=O)OCC[N+](CCCC)(CCCC)CCCC.CCCCCCCCCCCCCCCC(=O)OCC[N+](CCCC)(CCCC)CCCC.[Br-].[Br-] | >2000 µg/mL | 32 µg/mL | 16 µg/mL | 500 µg/mL
> 1000 µg/mL |  | > 1000 µg/mL | > 1000 µg/mL | > 1000 µg/mL |  | O=C(O)CC[n+]1ccccc1 | >1000 µg/mL | >1000 µg/mL | >1000 µg/mL | >1000 µg/mL
250 µg/mL |  | 16 µg/mL | 16 µg/mL | 64 µg/mL |  | CCCCCCCCCCCC(=O)OCC[N+](C)(C)C | 250 µg/mL | 16 µg/mL | 64 µg/mL | 64 µg/mL
3200 µg/mL |  | 3200 µg/mL | 320 µg/mL | 3200 µg/mL |  | CC(=O)OC[n+]1ccccc1.[Cl-] | 3200 µg/mL | 3200 µg/mL | 3200 µg/mL | 3200 µg/mL
250 µg/mL | -0.3 | 2 µg/mL | 4 µg/mL | 125 µg/mL | 0.12 | CCCCCCCCCCCCCCCC(=O)OCC[N+](CCCC)(CCCC)CCCC | 1000 µg/mL | 2 µg/mL | 8 µg/mL | 250 µg/mL
> 1000 µg/mL |  | > 1000 µg/mL | > 1000 µg/mL | > 1000 µg/mL |  | CC[N+](CC)(CC)CCO.[Br-] | >1000 µg/mL | >1000 µg/mL | >1000 µg/mL | >1000 µg/mL
500 µg/mL |  | 8 µg/mL | 8 µg/mL | 125 µg/mL |  | CCCCCCCCCCCCCCCCCCNC(=O)C[n+]1ccccc1.CCCCCCCCCCCCNC(=O)C[n+]1ccccc1.[Cl-].[Cl-] | 500 µg/mL | 32 µg/mL | 16 µg/mL | 125 µg/mL
> 2000 µg/mL |  | > 2000 µg/mL | > 2000 µg/mL | > 2000 µg/mL |  | OCCC[n+]1ccccc1 | >2000 µg/mL | >2000 µg/mL | >2000 µg/mL | >2000 µg/mL
1000 µg/mL |  | 32 µg/mL | 64 µg/mL | 125 µg/mL |  | CCCCCCCCCCCC(=O)OCC[N+](CC)(CC)CC.CCCCCCCCCCCC(=O)OCC[n+]1ccccc1.[Br-].[Br-] | 1000 µg/mL | 125 µg/mL | 64 µg/mL | 250 µg/mL
> 2000 µg/mL |  | > 2000 µg/mL | > 2000 µg/mL | > 2000 µg/mL |  | C[N+](C)(C)CCO [CHOLINE] | >2000 µg/mL | >2000 µg/mL | >2000 µg/mL | >2000 µg/mL
> 12800 µg/mL |  | > 12800 µg/mL | > 12800 µg/mL | > 12800 µg/mL |  | CCOC(=O)C[n+]1ccccc1 | >12800 µg/mL | >12800 µg/mL | >12800 µg/mL | >12800 µg/mL
12800 µg/mL |  | 6400 µg/mL | 12800 µg/mL | 12800 µg/mL |  | O=C(O)C[n+]1ccccc1 | 12800 µg/mL | 12800 µg/mL | 12800 µg/mL | 12800 µg/mL
500 µg/mL |  | 16 µg/mL | 32 µg/mL | 125 µg/mL |  | CCCCCCCCCCCC(=O)OCC[N+](CC)(CC)CC.CCCCCCCCCCCC(=O)OCC[N+](CCCC)(CCCC)CCCC.CCCCCCCCCCCC(=O)OCC[n+]1ccccc1.CCCCCCCCCCCCNC(=O)C[n+]1ccccc1.[Br-].[Br-].[Br-].[Br-] | 1000 µg/mL | 250 µg/mL | 32 µg/mL | 250 µg/mL
